{"source": "ChEMBL document CHEMBL2146379", "about": "“Antimetastatic effect of sulfamate carbonic anhydrase IX inhibitors in breast carcinoma xenografts” (J Med Chem, 2012)", "key": {"MDA-MB-231 [1]": {"system": "MDA-MB-231", "test": "Antimetastatic activity against EGFP tagged human MDA-MB-231 cells expressing CA9 assessed as inhibition of cell migration under anoxic condition after 24 hrs by scratch-wound assay", "type": "functional, cell-based", "summary_of_the_method": "(§1)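 Scratch-wound migration in confluent monolayers of RPMI 1640/10% FCS/2 mM glutamine-grown cells (eGFP-tagged MDA-MB-231, WRO, FTC-133; untagged RT112, HCT116). Incubation 24 h in normoxia or anoxia with DMSO or inhibitor at increasing concentrations (3.3, 10, 33 μM tested). Wound closure imaged by fluorescence. n = 3 per concentration per cell line; mean ± SEM, Student's t test.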"}, "MDA-MB-231 [2]": {"system": "MDA-MB-231", "test": "Antimetastatic activity against EGFP tagged human MDA-MB-231 cells expressing CA9 assessed as inhibition of cell migration under normoxic condition after 24 hrs by scratch-wound assay", "type": "functional, cell-based", "summary_of_the_method": "as §1"}, "HCT-116 [3]": {"system": "HCT-116", "test": "Antimetastatic activity against human HCT116 cells xenografted in mouse assessed as inhibition of lung metastasis", "type": "functional"}, "RT-112": {"system": "RT-112", "test": "Antimetastatic activity against CA9 deficient human RT112 cells assessed as inhibition of cell migration under anoxic condition at 33 uM after 24 hrs by scratch-wound assay", "type": "functional, cell-based", "summary_of_the_method": "as §1"}, "MDA-MB-231 [4]": {"system": "MDA-MB-231", "test": "Antimetastatic activity against EGFP tagged human MDA-MB-231 cells expressing CA9 assessed as inhibition of cell migration under anoxic condition at 10 uM after 24 hrs by scratch-wound assay", "type": "functional", "settings": "MDA-MB-231, 24 h", "summary_of_the_method": "as §1"}, "FTC-133": {"system": "FTC-133", "test": "Antimetastatic activity against EGFP tagged human FTC-133 cells expressing CA9 assessed as inhibition of cell migration under anoxic condition at 33 uM after 24 hrs by scratch-wound assay", "type": "functional, cell-based", "summary_of_the_method": "as §1"}, "MDA-MB-231 [5]": {"system": "MDA-MB-231", "test": "Antimetastatic activity against EGFP tagged human MDA-MB-231 cells expressing CA9 assessed as inhibition of cell spreading under anoxic condition at 33 uM after 60 mins by phalloidin staining", "type": "functional, cell-based"}, "MDA-MB-231 [6]": {"system": "MDA-MB-231", "test": "Antimetastatic activity against EGFP tagged human MDA-MB-231 cells expressing CA9 assessed as inhibition of cell spreading under normoxic condition at 33 uM after 60 mins by phalloidin staining", "type": "functional, cell-based"}, "MDA-MB-231 [7]": {"system": "MDA-MB-231", "test": "Antimetastatic activity against EGFP tagged human MDA-MB-231 cells expressing CA9 xenografted in nu/nu CBA mouse tumor assessed as reduction in metastasic burden in lungs at 10 mg/kg, ip, administered 5 days on 2 days off measured on day 10 by clonogenic assay", "type": "functional, organism-based", "parameters": "dose 10 mg/kg", "summary_of_the_method": "(§2)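 Female nu/nu CBA mice, 10−12 weeks old, 8 per group, injected orthotopically into the fourth inguinal nipple with eGFP-MDA-MB-231 cells (5 × 10⁷ cells/mL in 1:1 serum-free RPMI/Matrigel). From 150 mm³ tumors, dosed 10 mg/kg ip daily (saline, 4% DMSO), 5 days on/2 off. Callipers 3×/week; health checked daily; body weight tracked. Culled at 1000 mm³; lung metastasis by ex vivo clonogenic assay.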"}, "MDA-MB-231 [8]": {"system": "MDA-MB-231", "test": "Cytotoxicity against EGFP tagged human MDA-MB-231 cells expressing CA9 at 100 uM", "type": "functional, cell-based"}, "HCT-116 [9]": {"system": "HCT-116", "test": "Antimetastatic activity against human HCT116 cells assessed as stimulation of cell migration under anoxic condition at 33 uM after 24 hrs by scratch-wound assay", "type": "functional", "summary_of_the_method": "as §1"}, "Mus musculus [10]": {"system": "Mus musculus", "test": "Toxicity in nu/nu CBA mouse xenografted with EGFP tagged human MDA-MB-231 cells expressing CA9 assessed as change in body weight at 10 mg/kg, ip administered 5 days on 2 days off", "type": "organism-based", "parameters": "dose 10 mg/kg, route intraperitoneal", "settings": "in vivo", "summary_of_the_method": "as §2"}, "[11]": {"test": "Antimetastatic activity against EGFP tagged human WRO cells expressing CA9 assessed as inhibition of cell migration under anoxic condition at 100 uM after 24 hrs by scratch-wound assay", "type": "functional"}, "MDA-MB-231 [12]": {"system": "MDA-MB-231", "test": "Antimetastatic activity against EGFP tagged human MDA-MB-231 cells expressing CA9 assessed as inhibition of cell migration under anoxic condition at 3.3 uM after 24 hrs by scratch-wound assay", "type": "functional", "settings": "MDA-MB-231, 24 h", "summary_of_the_method": "as §1"}, "Mus musculus [13]": {"system": "Mus musculus", "test": "Toxicity in nu/nu CBA mouse xenografted with EGFP tagged human MDA-MB-231 cells expressing CA9 assessed as signs of intolerance at 10 mg/kg, ip administered 5 days on 2 days off", "type": "organism-based", "parameters": "dose 10 mg/kg, route intraperitoneal", "settings": "in vivo", "summary_of_the_method": "as §2"}, "MDA-MB-231 [14]": {"system": "MDA-MB-231", "test": "Antimetastatic activity against EGFP tagged human MDA-MB-231 cells expressing CA9 assessed as inhibition of cell migration under anoxic condition at 33 uM after 24 hrs by scratch-wound assay", "type": "functional", "settings": "MDA-MB-231, 24 h", "summary_of_the_method": "as §1"}, "MDA-MB-231 [15]": {"system": "MDA-MB-231", "test": "Antitumor activity against EGFP tagged human MDA-MB-231 cells expressing CA9 xenografted in nu/nu CBA mouse assessed as tumor growth inhibition at 10 mg/kg, ip administered 5 days on 2 days off", "type": "functional, organism-based", "parameters": "dose 10 mg/kg", "summary_of_the_method": "as §2"}, "Carbonic anhydrase 9": {"biological_target": "Carbonic anhydrase 9 (Homo sapiens, UniProt Q16790)", "test": "Inhibition of human recombinant transmembrane CA9 preincubated for 15 mins by stopped-flow CO2 hydration method", "summary_of_the_method": "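Stopped-flow CO₂ hydration with in-house recombinant human CA, CO₂ 1.7−17 mM. Inhibitor diluted in water from 0.1 mM stock down to 0.01 nM, preincubated with enzyme 15 min at room temperature. Initial velocity from ≥6 traces of the first 5−10% of reaction, uncatalyzed rate subtracted.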"}}, "note": "pKi: −log10 of the molar value. Active and inactive are the calls of the source. The calls are words filed in the database; no cut-off is given here."}
{"smiles": "NS(=O)(=O)Oc1ccc(NC(=O)Nc2ccc([N+](=O)[O-])cc2)cc1", "values": [{"measurement": "inhibition", "setting": "MDA-MB-231 [1]", "value": "Active"}, {"measurement": "inhibition", "setting": "MDA-MB-231 [2]", "value": "Active"}]}
{"smiles": "Cc1cc(C)cc(NC(=O)Nc2ccc(OS(N)(=O)=O)cc2)c1", "values": [{"measurement": "inhibition", "setting": "HCT-116 [3]", "value": "inactive"}, {"measurement": "inhibition", "setting": "RT-112", "value": "inactive"}, {"measurement": "inhibition at 10 µM", "setting": "MDA-MB-231 [4]", "value": 21, "unit": "%"}, {"measurement": "inhibition", "setting": "FTC-133", "value": "Active"}, {"measurement": "inhibition", "setting": "MDA-MB-231 [5]", "value": "Active"}, {"measurement": "inhibition", "setting": "MDA-MB-231 [6]", "value": "inactive"}, {"measurement": "Activity", "setting": "MDA-MB-231 [7]", "value": "Active"}, {"measurement": "Activity", "setting": "MDA-MB-231 [8]", "value": "Active"}, {"measurement": "Activity", "setting": "HCT-116 [9]", "value": 44, "unit": "%"}, {"measurement": "Activity", "setting": "Mus musculus [10]", "value": "Non-toxic"}, {"measurement": "inhibition at 100 µM", "setting": "[11]", "value": 41, "unit": "%"}, {"measurement": "inhibition at 3.3 µM", "setting": "MDA-MB-231 [12]", "value": 5, "unit": "%"}, {"measurement": "Activity", "setting": "Mus musculus [13]", "value": "Non-toxic"}, {"measurement": "inhibition at 33 µM", "setting": "MDA-MB-231 [14]", "value": 50, "unit": "%"}, {"measurement": "growth inhibition (GI)", "setting": "MDA-MB-231 [15]", "value": "inactive"}]}
{"smiles": "NS(=O)(=O)Oc1ccc(NC(=S)Nc2ccc(-c3c4ccc(=O)cc-4oc4cc(O)ccc34)c(C(=O)O)c2)cc1", "values": [{"measurement": "inhibition", "setting": "MDA-MB-231 [1]", "value": "inactive"}]}
{"smiles": "NS(=O)(=O)Oc1ccc(NC(=O)Nc2ccc(F)cc2)cc1", "values": [{"measurement": "inhibition", "setting": "MDA-MB-231 [1]", "value": "Active"}, {"measurement": "inhibition", "setting": "MDA-MB-231 [2]", "value": "Active"}]}
{"smiles": "NS(=O)(=O)Oc1ccc(NC(=O)Nc2ccc(Cl)cc2)cc1", "values": [{"measurement": "inhibition", "setting": "MDA-MB-231 [1]", "value": "Active"}, {"measurement": "inhibition", "setting": "MDA-MB-231 [2]", "value": "Active"}]}
{"smiles": "NS(=O)(=O)Oc1ccc(NC(=O)Nc2ccc(Oc3ccccc3)cc2)cc1", "values": [{"measurement": "inhibition at 33 µM", "setting": "MDA-MB-231 [14]", "value": 49, "unit": "%"}]}
{"smiles": "NS(=O)(=O)Oc1ccc(NC(=O)Nc2c(F)c(F)c(F)c(F)c2F)cc1", "values": [{"measurement": "inhibition at 33 µM", "setting": "MDA-MB-231 [14]", "value": 32, "unit": "%"}]}
{"smiles": "NS(=O)(=O)Oc1ccc(-[n+]2c(-c3ccccc3)cc(-c3ccccc3)cc2-c2ccccc2)cc1", "values": [{"measurement": "inhibition", "setting": "MDA-MB-231 [1]", "value": "inactive"}, {"measurement": "pKi", "setting": "Carbonic anhydrase 9", "value": 7.85}]}
{"smiles": "COc1ccc(NC(=O)Nc2ccc(OS(N)(=O)=O)cc2)cc1", "values": [{"measurement": "inhibition", "setting": "MDA-MB-231 [1]", "value": "inactive"}]}
{"smiles": "CN(C)c1ccc(NC(=O)Nc2ccc(OS(N)(=O)=O)cc2)cc1", "values": [{"measurement": "inhibition", "setting": "MDA-MB-231 [1]", "value": "inactive"}, {"measurement": "pKi", "setting": "Carbonic anhydrase 9", "value": 8.05}]}
